The nature of data set [1]: Cytotoxicity in mammalian cells. Type of data set: cell-based, BALB/c mice. Particulars: BALB/c, mouse, bone marrow-derived macrophages (BMDM). The procedure, abridged: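 Bone-marrow cells from BALB/c mice were differentiated for 7 days at 37 °C, 5% CO2. The medium was DMEM with 10% FBSi, 1% NEAA and 10% L929-conditioned medium. The resulting macrophages were exposed to test compound at up to 40 μM for 24 h. Viability was measured by resazurin assay. CC50 was calculated from percent viability relative to untreated control.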

Data set [2] has as its system L. amazonensis promastigotes. Description: Activity against promastigotes. Particulars: Leishmania amazonensis, 24 h, read-out: IC50 L. amazonensis (P). Type of data set: cell-based. The procedure, abridged: (§1)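 Promastigotes of L. major MHOM/SA/85/JISH118 or L. amazonensis MHOM/BR/LTB0016 were kept at 25 °C for at most 10 passages in Schneider's with 10% FBSi, 2% human urine and 5 mM HEPES. Late-exponential cells were seeded at 3×10^6 cells/mL. They were treated 24 h with test compound (DMSO stock diluted in Schneider's), in triplicate. Controls were 0.5% DMSO and amphotericin B. Resazurin read-out; IC50 fitted.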

The test system of another data set is L. major promastigotes. Description: Activity against promastigotes. Type of data set: cell-based. Particulars: Leishmania major, 24 h, read-out: IC50 L. major (P). The essentials: as §1
Data set [3] relates to L. infantum promastigotes. Description: Activity against promastigotes. The format is cell-based. The conditions noted are these: Leishmania infantum, 24 h, read-out: IC50 L. infantum (P). The essentials:
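L. infantum MHOM/MA/67/ITMAP263 promastigotes were grown at 25 °C for at most 10 passages in RPMI with 10% FBSi and 5 mM HEPES, pH 7.4. Late-exponential cells were seeded at 3×10^6 cells/mL and exposed for 24 h to test compound (DMSO stock diluted in RPMI), in triplicate. Controls were 0.5% DMSO and amphotericin B. Resazurin fluorescence gave viability and IC50 was fitted.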

Data set [4] relates to L. infantum intracellular amastigotes. Briefly: IC50 against Leishmania intracellular amastigotes in infected macrophages. Type of data set: cell-based, Leishmania infantum. Particulars: CC50 BMDM versus IC50 intracellular amastigotes. The procedure, abridged: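 Ratio of BMDM CC50 (resazurin, 24 h) to intracellular IC50. For IC50, BALB/c BMDM were infected 3 h with stationary-phase L. infantum promastigotes (10:1), then washed. After 24 h, test compound in DMEM was added for 24 h, with 0.5% DMSO and amphotericin B controls. Cells were fixed, DAPI/CellMask stained and imaged automatically. IC50 was derived from percent infected macrophages.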

The subject of data set [5] is L. infantum axenic amastigotes. Description: Activity against axenic amastigotes. The format is cell-based. Particulars: Leishmania infantum, 24 h, read-out: IC50 L. infantum (AA). The essentials:
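L. infantum axenic amastigotes came from parasites recently recovered from infected mouse spleen. They were kept at 37 °C, 5% CO2 in MAA with 20% iFBS, 2 mM Glutamax and 0.023 mM hemin. Cells were seeded at 1.5×10^5 per well in MAA20. Test compound was dissolved in DMSO and diluted in medium for 24 h, in triplicate. Controls were 0.5% DMSO and amphotericin B. Viability was read by resazurin fluorescence and IC50 fitted.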

SMILES strings stand for the structures.

With `CC1(C)CC(=O)c2cc(CNC(=O)C/C=C/c3ccccc3)ccc2N1` [Compound 14e, (E)-N-((2,2-dimethyl-4-oxo-1,2,3,4-tetrahydroquinolin-6-yl)methyl)-4-phenylbut-3-enamide], the CC50 at 24 h in data set [1] is more than 40 µM. In addition, the IC50 was 10 to 20 µM in data set [2] and more than 20 µM in the data set with L. major promastigotes.

For the compound `Cc1ccc(Cc2ccc3c(c2)C(=O)CC(C)(C)O3)cc1` [Compound 21, 2,2-dimethyl-6-(4-methylbenzyl)chroman-4-one], the IC50 (in data set [2]; in the data set with L. major promastigotes; in data set [3]) was more than 20 µM in each case.

In turn, `CCCCCCCCNCc1ccc2c(c1)C(=O)CC(C)(C)O2` [Compound 13c, 2,2-dimethyl-6-((octylamino)methyl)chroman-4-one] gave a selectivity index in data set [4] of 1.6. Besides, in data set [1], the CC50 at 24 h worked out at 40.2 ± 5.7 µM. Further, the IC50 in data set [5] is 25.3 ± 2.1 µM.

As for `C/C=C/C(=O)NCc1ccc2c(c1)C(=O)CC(C)(C)N2` [Compound 14b, (E)-N-((2,2-dimethyl-4-oxo-1,2,3,4-tetrahydroquinolin-6-yl)methyl)but-2-enamide], in data set [1], the CC50 at 24 h was more than 40 µM. The IC50 (in data set [2]; in the data set on L. major promastigotes; in data set [3]) was more than 20 µM each time.

In the case of `C/C=C(\CO)C(=O)OCc1ccc2c(c1)C(=O)CC(C)(C)O2` [Compound 12a, (2,2-dimethyl-4-oxochroman-6-yl)methyl (E)-2-(hydroxymethyl)but-2-enoate], the 50% inhibitory concentration (IC50) (in data set [2]; in the data set on L. major promastigotes; in data set [3]) was more than 20 µM each time.

In data set [1], `CC(C)=CC(=O)NCc1ccc2c(c1)C(=O)CC(C)(C)N2` [Compound 14d, N-((2,2-dimethyl-4-oxo-1,2,3,4-tetrahydroquinolin-6-yl)methyl)-3-methylbut-2-enamide] came in with a CC50 at 24 h of more than 40 µM. Besides, the IC50 (in data set [2]; in the data set on L. major promastigotes; in data set [3]) was more than 20 µM in each case.

On to `C/C=C(\CO)C(=O)NCc1ccc2c(c1)C(=O)CC(C)(C)N2` [Compound 14g, (E)-N-((2,2-dimethyl-4-oxo-1,2,3,4-tetrahydroquinolin-6-yl)methyl)-2-(hydroxymethyl)but-2-enamide], for which the IC50 (in data set [2]; in the data set on L. major promastigotes; in data set [3]) was more than 20 µM in each case.

For the compound `C[C@@H]1[C@H](O)[C@@H](C)/C=C/C=C/C=C/C=C/C=C/C=C/C=C/[C@H](O[C@@H]2O[C@H](C)[C@@H](O)[C@H](N)[C@@H]2O)C[C@@H]2O[C@](O)(C[C@@H](O)C[C@@H](O)[C@H](O)CC[C@@H](O)C[C@@H](O)CC(=O)O[C@H]1C)C[C@H](O)[C@H]2C(=O)O` [Amphotericin B, reference compound], in data set [1], the CC50 at 24 h is 4.37 ± 0.97 µM. Further, the IC50 in data set [2] came out at 0.2 ± 0.06 µM; with L. major promastigotes, 0.17 ± 0.08 µM; in data set [3], 0.18 ± 0.09 µM; in data set [5], 0.4 ± 0.3 µM.

For `C/C=C(\CO)C(=O)NCc1ccc2c(c1)C(=O)CC(C)(C)O2` [Compound 13a, (E)-N-((2,2-dimethyl-4-oxochroman-6-yl)methyl)-2-(hydroxymethyl)but-2-enamide], the IC50 (in data set [2]; with L. major promastigotes; in data set [3]) was more than 20 µM throughout.

Compound `C/C=C(\C)C(=O)NCc1ccc2c(c1)C(=O)CC(C)(C)N2` [Compound 14c, (E)-N-((2,2-dimethyl-4-oxo-1,2,3,4-tetrahydroquinolin-6-yl)methyl)-2-methylbut-2-enamide] returned a CC50 at 24 h in data set [1] of more than 40 µM. The IC50 (in data set [2]; in the data set with L. major promastigotes; in data set [3]) was more than 20 µM throughout.

On to `CC1(C)CC(=O)c2cc(CNC(=O)/C=C/c3cccs3)ccc2N1` [Compound 14f, (E)-N-((2,2-dimethyl-4-oxo-1,2,3,4-tetrahydroquinolin-6-yl)methyl)-3-(thiophen-2-yl)acrylamide], for which the CC50 at 24 h in data set [1] is more than 40 µM. Also, the IC50 (in data set [2]; with L. major promastigotes; in data set [3]) was more than 20 µM in each case.

In general, CC50 refers to the concentration at which the toxic effect on the cells reaches its halfway point. As usually defined, the IC50 is the concentration that gives 50% inhibition.

The values above are taken from PMC7096758 (Heliyon, 2020).
